Source: ChEMBL document CHEMBL1157379, “Transcriptional response of Candida parapsilosis following exposure to farnesol” (2007)
Activity calls are given as the source filed them. The calls are words filed in the database; no cut-off is given here.

Assays:
[1] = tested on: Candida parapsilosis; assay: Decrease in HOS2 gene expression in Candida parapsilosis CLIB214 at 50 uM after 2 hrs by microarray based transcriptional profiling relative to control; format: functional
Procedure, shortened: (§1)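 Strain CLIB214 grown overnight in YPD at 30°C, diluted to A600 0.2 in fresh YPD at 30°C. After 4 h (A600 0.8), farnesol (40 mM methanol stock) added to 50 μM final, or an equal methanol volume as control; cells harvested 2 h later. RNA was accepted only with a 28S/18S ratio of 1.6–2.2. Cy3/Cy5-dCTP-labelled cDNA was made from 25 μg total RNA. Hybridisation was to duplicate-spotted 68-mer oligo arrays (3,849 genes) at 42°C for about 16 h. Six individual comparisons.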

[2] = tested on: Candida parapsilosis; assay: Antifungal activity against Candida parapsilosis CLIB214 assessed as growth inhibition at 50 uM added after 6 hrs of bacterial growth measured after 4 hrs; format: functional; conditions: Lodderomyces parapsilosis
Procedure, shortened: (§2)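 Overnight YPD culture at 30°C diluted to A600 0.2 in YPD. Farnesol added to 50 μM final at 2, 4, 6 or 8 h of growth (A600 about 0.8 at 4 h, 2.3 at 6 h, 6 at 8 h). Growth compared with methanol controls by A600 or cell counts.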

[3] = tested on: Candida parapsilosis; assay: Increase in DOT5 gene expression in Candida parapsilosis CLIB214 at 50 uM after 2 hrs by microarray based transcriptional profiling relative to control; format: functional
Procedure, shortened: (§3)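 Strain grown overnight in YPD at 30°C, diluted to A600 0.2 in YPD at 30°C; farnesol (40 mM methanol stock) added at 4 h (A600 0.8), final 50 μM; methanol-only control. Cells collected 2 h later for RNA. Labelled cDNA from 25 μg total RNA (Cy3/Cy5-dCTP) hybridized to 68-mer oligo arrays at 42°C ~16 h; six individual comparisons analysed statistically.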

[4] = tested on: Candida parapsilosis; assay: Increase in RTA3 gene expression in Candida parapsilosis CLIB214 at 50 uM after 2 hrs by microarray based transcriptional profiling relative to control; format: functional; procedure, shortened: as §3
[5] = tested on: Candida parapsilosis; assay: Decrease in RIA1 gene expression in Candida parapsilosis CLIB214 at 50 uM after 2 hrs by microarray based transcriptional profiling relative to control; format: functional; procedure, shortened: as §1
[6] = tested on: Candida parapsilosis; assay: Increase in TEF1 gene expression in Candida parapsilosis CLIB214 at 50 uM after 2 hrs by microarray based transcriptional profiling relative to control; format: functional; procedure, shortened: as §3
[7] = tested on: Candida parapsilosis; assay: Decrease in CGD gene ortholog accession number orf19.2328 expression in Candida parapsilosis CLIB214 at 50 uM after 2 hrs by microarray based transcriptional profiling relative to control; format: functional
Procedure, shortened: (§4)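 Cells in YPD at 30°C treated with 50 μM farnesol at 4 h, with a methanol control. RNA harvested 2 h later and kept only if 28S/18S ratio was 1.6–2.2 with no degradation. 25 μg total RNA oligo-dT primed and labeled with Cy3/Cy5-dCTP. Labeled cDNA hybridized about 16 h at 42°C to duplicate-spotted 68-mer oligo arrays. Six individual comparisons analyzed statistically.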

[8] = tested on: Candida parapsilosis; assay: Antifungal activity against Candida parapsilosis CLIB214 assessed as growth inhibition at 50 uM added after 8 hrs of bacterial growth measured after 4 hrs; format: functional; conditions: Lodderomyces parapsilosis; procedure, shortened: as §2
[9] = tested on: Candida parapsilosis; assay: Increase in GRP2 gene expression in Candida parapsilosis CLIB214 by RT-PCR; format: functional, organism-based
Procedure, shortened: (§5)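 Cultures in YPD at 30°C, diluted to A600 0.2; 50 μM farnesol (final) or methanol added at 4 h, RNA harvested 2 h later. RT-PCR: 95°C hot start 1 min 30 s, then 26 cycles (95°C 40 s, 55°C 2 min, 72°C 3 min), final 72°C 5 min; each gene signal normalized to ACT1.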

[10] = tested on: Candida parapsilosis; assay: Increase in CGD gene ortholog accession number orf19.3544 expression in Candida parapsilosis CLIB214 at 50 uM after 2 hrs by microarray based transcriptional profiling relative to control; format: functional; procedure, shortened: as §1
[11] = tested on: Candida parapsilosis; assay: Cell cycle arrest in Candida parapsilosis CLIB214 assessed as accumulation at G1 phase at 50 uM added 4 hrs after […] growth; format: functional, organism-based
Procedure, shortened: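 YPD culture diluted to A600 0.2 at 30°C. Farnesol added to 50 μM after 4 h. Budding cells scored by microscopy: unbudded as G1, small budded as S, large budded as G2/M. Compared with methanol controls.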

[12] = tested on: Candida parapsilosis; assay: Increase in CGD gene ortholog accession number orf19.5847 expression in Candida parapsilosis CLIB214 at 50 uM after 2 hrs by microarray based transcriptional profiling relative to control; format: functional; procedure, shortened: as §1
[13] = tested on: Candida parapsilosis; assay: Antifungal activity against Candida parapsilosis CLIB214 assessed as growth inhibition at 50 uM added after 4 hrs of bacterial growth measured after 2 hrs; format: functional; conditions: Lodderomyces parapsilosis; procedure, shortened: as §2
[14] = tested on: Candida parapsilosis; assay: Increase in CGD gene ortholog accession number orf19.3349 expression in Candida parapsilosis CLIB214 at 50 uM after 2 hrs by microarray based transcriptional profiling relative to control; format: functional; procedure, shortened: as §1
[15] = tested on: Candida parapsilosis; assay: Antifungal activity against Candida parapsilosis CLIB214 assessed as growth inhibition at 50 uM added after 2 hrs of bacterial growth measured after 2 hrs; format: functional; conditions: Lodderomyces parapsilosis, CLIB214, 2 h; procedure, shortened: as §2
[16] = tested on: Candida parapsilosis; assay: Increase in STP2 gene expression in Candida parapsilosis CLIB214 at 50 uM after 2 hrs by microarray based transcriptional profiling relative to control; format: functional; procedure, shortened: as §3
[17] = tested on: Candida parapsilosis; assay: Increase in CGD gene ortholog accession number orf19.7097 expression in Candida parapsilosis CLIB214 at 50 uM after 2 hrs by microarray based transcriptional profiling relative to control; format: functional; procedure, shortened: as §1
[18] = tested on: Candida parapsilosis; assay: Increase in REG1 gene expression in Candida parapsilosis CLIB214 at 50 uM after 2 hrs by microarray based transcriptional profiling relative to control; format: functional; procedure, shortened: as §3
[19] = tested on: Candida parapsilosis; assay: Decrease in PCL7 gene expression in Candida parapsilosis CLIB214 at 50 uM after 2 hrs by microarray based transcriptional profiling relative to control; format: functional; procedure, shortened: as §1
[20] = tested on: Candida parapsilosis; assay: Decrease in CGD gene ortholog accession number orf19.3704 expression in Candida parapsilosis CLIB214 at 50 uM after 2 hrs by microarray based transcriptional profiling relative to control; format: functional; procedure, shortened: as §4
[21] = tested on: Candida parapsilosis; assay: Increase in ENA2 gene expression in Candida parapsilosis CLIB214 at 50 uM after 2 hrs by microarray based transcriptional profiling relative to control; format: functional; procedure, shortened: as §3
[22] = tested on: Candida parapsilosis; assay: Increase in GIR2 gene expression in Candida parapsilosis CLIB214 at 50 uM after 2 hrs by microarray based transcriptional profiling relative to control; format: functional; procedure, shortened: as §3
[23] = tested on: Candida parapsilosis; assay: Reduction in ERG1 gene expression in Candida parapsilosis CLIB214 by RT-PCR; format: functional, organism-based; procedure, shortened: as §5
[24] = tested on: Candida parapsilosis; assay: Increase in ATP2 gene expression in Candida parapsilosis CLIB214 at 50 uM after 2 hrs by microarray based transcriptional profiling relative to control; format: functional; procedure, shortened: as §1
[25] = tested on: Candida parapsilosis; assay: Increase in CGD gene ortholog accession number orf19.854 expression in Candida parapsilosis CLIB214 at 50 uM after 2 hrs by microarray based transcriptional profiling relative to control; format: functional; procedure, shortened: as §3
[26] = tested on: Candida parapsilosis; assay: Increase in PDB1 gene expression in Candida parapsilosis CLIB214 at 50 uM after 2 hrs by microarray based transcriptional profiling relative to control; format: functional; procedure, shortened: as §3
[27] = tested on: Candida parapsilosis; assay: Decrease in CGD gene ortholog accession number orf19.3434 expression in Candida parapsilosis CLIB214 at 50 uM after 2 hrs by microarray based transcriptional profiling relative to control; format: functional; procedure, shortened: as §4

With `CC(C)=CCC/C(C)=C/CC/C(C)=C/CO` [FARNESOL] the “fold change (FC)” value [1] was 2.62, the inhibition at 50 µM [2] was 49% and the “fold change (FC)” value [3] was 1.5. For the same molecule, the “fold change (FC)” value [4] was 1.67, the “fold change (FC)” value [5] was 1.65 and the “fold change (FC)” value [6] was 1.61. For the same molecule, the “fold change (FC)” value [7] was 1.5, the inhibition at 50 µM [8] was 16% and the Activity [9] was “Active”. The “fold change (FC)” value [10] was 1.87, the Activity [11] was “Active” and the “fold change (FC)” value [12] was 1.89. The inhibition at 50 µM [13] was 88.5%, the “fold change (FC)” value [14] was 1.78 and the inhibition at 50 µM [15] was 68.5%. For the same molecule, the “fold change (FC)” value [16] was 1.63, the “fold change (FC)” value [17] was 1.86 and the “fold change (FC)” value [18] was 1.56. The “fold change (FC)” value [19] was 1.75, the “fold change (FC)” value [20] was 1.96 and the “fold change (FC)” value [21] was 1.77. For the same molecule, the “fold change (FC)” value [22] was 1.74, the Activity [23] was “Active” and the “fold change (FC)” value [24] was 2.16. For the same molecule, the “fold change (FC)” value [25] was 1.69, the “fold change (FC)” value [26] was 1.7 and the “fold change (FC)” value [27] was 1.8.
